In ChEMBL document CHEMBL4138243, “Synthesis, biological evaluation, and metabolic stability of phenazine derivatives as antibacterial agents” (Eur J Med Chem, 2018):
Converted amounts (≈) assume the structure as drawn. The source made the active and inactive calls. The calls are words filed in the database; no cut-off is given here.

How the values were obtained:
[1] = test system: Staphylococcus aureus; experiment: Antibacterial activity against methicillin-resistant Staphylococcus aureus USA300 JE2 after 24 hrs by broth microdilution method; format: functional; settings: USA300 JE2, 24 h
How it was run: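 Broth microdilution. Test material taken from a 1 mg/mL DMSO stock and serially diluted 2-fold in Mueller Hinton broth containing 5% DMSO. Wells inoculated with a direct colony suspension at 0.5 McFarland, then incubated statically at 37 °C for 24 h. MIC is the lowest concentration with no growth, read by eye and by OD600. Vancomycin and gentamicin as positive controls. Run in triplicate.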

[2] = test system: Escherichia coli; experiment: Antibacterial activity against Escherichia coli K-12 after 24 hrs by broth microdilution method; format: functional
How it was run: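 Broth microdilution per ASM Clinical Microbiology Procedures Handbook (3rd ed.); 1 mg/mL DMSO stock serially 2-fold diluted in Mueller Hinton broth with 5% DMSO; inoculum from direct colony suspension at 0.5 McFarland; static incubation 37 °C, 24 h. MIC = lowest concentration without visible growth (eye and OD600). Vancomycin and gentamicin positive controls, medium negative control; triplicate.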

[3] = Metabolic stability in human liver S9 fraction at 1 uM after 5 to 60 mins by LC-MS/MS method; format: ADME, subcellular; settings: s9, 1 µM
How it was run: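 Compounds incubated with human liver S9 fraction, covering phase I and phase II enzymes; depletion followed over incubation time as percent remaining. Mean ± S.D., n = 3.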

[4] = Stability in simulated intestinal fluid at pH 6.8 at 1 uM after 2 hrs by LC-MS/MS method; format: ADME; settings: simulated gi fluid, pH 6.8, 2 h
How it was run: (§1)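 Stability tested in simulated gastric fluid (pH 1.2), simulated intestinal fluid (pH 6.8) and 50 mM tris buffer (pH 7.4) using literature protocols.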

[5] = Stability in simulated gastric fluid at pH1.2 at 1 uM after 2 hrs by LC-MS/MS method; format: ADME; settings: simulated gi fluid, pH 1.2, 2 h; how it was run: as §1
[6] = test system: Staphylococcus aureus; experiment: Induction of membrane damage of methicillin-resistant Staphylococcus aureus USA300 JE2 at MIC after 18 hrs by propidium iodide staining-based flow cytometric method; format: functional, organism-based
How it was run: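 Flow cytometry membrane-permeability assay. […] Propidium iodide stock at 1 mg/mL added, held 15–20 min in the dark, then cells washed three times and resuspended in PBS. Controls: PI-stained untreated cells and cells treated with 70% ethanol.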

[7] = test system: Staphylococcus aureus; experiment: Induction of biofilm dispersion of methicillin-resistant Staphylococcus aureus USA300 JE2 at 2 times MIC after 24 hrs by crystal violet staining-based assay relative to control; format: functional
How it was run: (§2)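 Preformed-biofilm dispersion. Gelatin-coated wells seeded with 1 × 10^6 CFU/mL in TSB with 0.5% glucose and grown 24 h at 37 °C. Medium replaced with 2-fold dilutions in fresh TSB with 0.5% glucose, then a further 24 h at 37 °C. Biofilm fixed with methanol, stained with 0.1% crystal violet, dissolved in methanol:acetic acid:water 4:1:5 and read at OD540.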

[8] = test system: Staphylococcus aureus; experiment: Induction of membrane damage of methicillin-resistant Staphylococcus aureus USA300 JE2 at 2 times MIC after 18 hrs by transmission electron microscopic method; format: functional, organism-based
How it was run: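 TEM. […] Cells washed three times in PBS, then fixed in 2% glutaraldehyde with 2% paraformaldehyde in 0.1 M phosphate buffer.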

[9] = test system: Galleria mellonella; experiment: Toxicity in Galleria mellonella larvae assessed as decrease in survival at 0.5 times MIC after 96 hrs; format: organism-based; settings: in vivo
[10] = test system: Staphylococcus aureus; experiment: Antibacterial activity against methicillin-resistant Staphylococcus aureus USA300 JE2 at 10 times MIC after 6 days by Kirby Bauer method; format: functional, organism-based
How it was run: (§3)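 Mutant-resistance disc assay. Culture grown in Mueller Hinton broth for 4 h, diluted to 1.5 × 10^8 CFU/mL (0.5 McFarland) and spread on Mueller Hinton agar. 6 mm paper discs loaded with compound in DMSO at 10 × MIC. Plates at 37 °C. Inhibition zone diameter read at 24 h. Plates then kept 6 days and checked for colonies growing inside the zone.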

[11] = test system: Staphylococcus aureus; experiment: Inhibition of biofilm formation of methicillin-resistant Staphylococcus aureus USA300 JE2 at MIC after 24 hrs by crystal violet staining-based assay relative to control; format: functional
How it was run: (§4)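 Biofilm formation inhibition. Gelatin-coated wells received 2-fold dilutions in TSB with 0.5% glucose plus cells at 2 × 10^6 CFU/mL from fresh culture. Incubated at 37 °C for 24 h. Wells gently rinsed, stained with 0.1% crystal violet for 10 min, destained in methanol:acetic acid:water 4:1:5 and read at OD540.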

[12] = Cytotoxicity against HCEC after 24 hrs by MTT assay; design: species or system Homo sapiens
How it was run: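 HCEC cells grown in HCEC medium at 37 °C in a hypoxia chamber, seeded 6000 cells/well, left 24 h, then exposed 24 h to 200, 100, 50, 25, 12.5, 6.25 or 0 (vehicle) µg/mL. MTT added from a 2 mg/mL stock for 2 h, formazan dissolved in DMSO, absorbance read at 570 nm.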

[13] = test system: Staphylococcus aureus; experiment: Antibacterial activity against methicillin-resistant Staphylococcus aureus USA300 JE2 at 10 times MIC after 24 hrs by Kirby Bauer method; format: functional; how it was run: as §3
[14] = test system: Staphylococcus aureus; experiment: Bacteriostatic activity against methicillin-resistant Staphylococcus aureus USA300 JE2 at 3 times MIC after 1 to 24 hrs by time killing assay; format: functional, organism-based
How it was run: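 Time-kill. Culture grown in Mueller Hinton broth at 37 °C for 6 h, adjusted to about 7.5 × 10^6 CFU/mL and exposed to 3 × MIC at 37 °C. Samples taken at 0, 1, 2, 3, 4, 6 and 24 h, serially diluted 10-fold in 0.9% saline and plated on Mueller Hinton agar for 24 h at 37 °C. Colonies counted and plotted as log CFU/mL. Triplicate.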

[15] = test system: Staphylococcus aureus; experiment: Induction of biofilm dispersion of methicillin-resistant Staphylococcus aureus USA300 JE2 at MIC after 24 hrs by crystal violet staining-based assay relative to control; format: functional; how it was run: as §2
[16] = Stability in tris buffer at pH 7.4 at 1 uM after 2 hrs by LC-MS/MS method; format: physicochemical; settings: pH 7.4, 2 h; how it was run: as §1
[17] = test system: Escherichia coli; experiment: Induction of membrane damage of Escherichia coli K-12 at 2 times MIC after 18 hrs by transmission electron microscopic method; format: functional, organism-based
[18] = test system: Staphylococcus aureus; experiment: Induction of biofilm dispersion of methicillin-resistant Staphylococcus aureus USA300 JE2 at 1 to 32 ug/ml after 24 hrs by crystal violet staining-based assay relative to control; format: functional, organism-based; how it was run: as §2
[19] = Toxicity in Galleria mellonella larvae assessed as survival at 3 ug/ml after 96 hrs relative to control; format: organism-based; settings: in vivo
[20] = test system: Staphylococcus aureus; experiment: Inhibition of biofilm formation of methicillin-resistant Staphylococcus aureus USA300 JE2 at 8 times MIC after 24 hrs by crystal violet staining-based assay relative to control; format: functional; how it was run: as §4
[21] = test system: Staphylococcus aureus; experiment: Antibacterial activity against methicillin-resistant Staphylococcus aureus USA300 JE2 at 10 ug after 24 hrs by Kirby Bauer method; format: functional; settings: USA300 JE2, 24 h, read-out: DIZ
How it was run: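 Disc diffusion reference, streptomycin 10 µg. 0.5 McFarland inoculum spread on Mueller Hinton agar with 6 mm discs. Incubated at 37 °C and inhibition zone diameter measured after 24 h.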

Row | Molecule | MIC [1] [µg/mL] | MIC ([2]; K-12, 24 h) [µg/mL] | also measured
1 | COc1ccc2nc3c(C(=O)O)cccc3nc2c1 | 256 (≈ 1010 µM) | 64 (≈ 252 µM) | 
2 | N#CNC(=O)c1cccc2nc3cccc(F)c3nc12 | 128 (≈ 481 µM) | 128 (≈ 481 µM) | 
3 | CN(C(=O)c1cccc2nc3ccccc3nc12)S(C)(=O)=O | 256 (≈ 812 µM) | 128 (≈ 406 µM) | 
4 | O=C(O)c1cccc2nc3c(Cl)ccc(Cl)c3nc12 | 64 (≈ 218 µM) | 128 (≈ 437 µM) | 
5 | CS(=O)(=O)NC(=O)c1cccc2nc3c(Cl)ccc(Cl)c3nc12 | 16 (≈ 43.2 µM) | 64 (≈ 173 µM) | Stability [3]: Stable; Stability [4]: Stable; Stability [5]: Stable; Activity [6]: inactive; Activity [7]: 61%; Activity [8]: inactive; Activity [9]: Non-Toxic; Activity [10]: Active; inhibition (INH) [11]: 82%; IC50 [12]: 208 µM; diameter of the inhibition zone (DIZ) [13]: 19 mm; Activity [14]: Active; Activity [15]: 42%; Stability [16]: Stable; Activity [17]: inactive
6 | CS(=O)(=O)NC(=O)c1cccc2nc3cccc(F)c3nc12 | 64 (≈ 200 µM) | 128 (≈ 401 µM) | 
7 | CS(=O)(=O)NC(=O)c1cccc2nc3ccccc3nc12 | 128 (≈ 425 µM) | 128 (≈ 425 µM) | 
8 | N#CNC(=O)c1cccc2nc3cccc(Cl)c3nc12 | 128 (≈ 453 µM) | 128 (≈ 453 µM) | 
9 | GENTAMICIN |  |  | MIC [2]: 0.25 µg/mL
10 | CN(C(=O)c1cccc2nc3cccc(Cl)c3nc12)S(C)(=O)=O | > 256 | 64 (≈ 183 µM) | 
11 | CS(=O)(=O)NC(=O)c1cccc2nc3cccc(Cl)c3nc12 | 2 (≈ 5.96 µM) | 128 (≈ 381 µM) | Activity [18]: inactive; Stability [3]: Stable; Stability [4]: Stable; Stability [5]: Stable; Activity [6]: inactive; Activity [8]: inactive; Activity [10]: Active; diameter of the inhibition zone (DIZ) [13]: 16 mm; survival at 96 h [19]: 70%; Stability [16]: Stable; inhibition (INH) [20]: 90%; Activity [17]: inactive
12 | O=C(NO)c1cccc2nc3cccc(Cl)c3nc12 | 32 (≈ 117 µM) | 128 (≈ 468 µM) | 
13 | COc1ccc(Br)c2nc3c(C(=O)NC#N)cccc3nc12 | 256 (≈ 717 µM) | 32 (≈ 89.6 µM) | 
14 | COc1cc(Br)c2nc3c(C(=O)O)cccc3nc2c1 | 64 (≈ 192 µM) | 256 (≈ 768 µM) | 
15 | NC(=O)c1cccc2nc3cccc(Cl)c3nc12 | > 256 | 128 (≈ 497 µM) | 
16 | N#Cc1cccc2nc3cccc(Cl)c3nc12 | > 256 | 64 (≈ 267 µM) | 
17 | COC(=O)c1cccc2nc3cc(OC)cc(Br)c3nc12 | 128 (≈ 369 µM) | 128 (≈ 369 µM) | 
18 | Cc1cccc2nc3cccc(C(=O)NS(C)(=O)=O)c3nc12 | 32 (≈ 101 µM) | 32 (≈ 101 µM) | Activity [10]: Active
19 | CN[C@@H]1[C@H](O[C@H]2[C@H](O[C@H]3[C@H](O)[C@@H](O)[C@H](N=C(N)N)[C@@H](O)[C@@H]3N=C(N)N)O[C@@H](C)[C@]2(O)C=O)O[C@@H](CO)[C@H](O)[C@H]1O [STREPTOMYCIN] |  |  | zone of inhibition at 10 µg/disc [21]: 18 mm
20 | COC(=O)c1cccc2nc3cccc(OC)c3nc12 | 128 (≈ 477 µM) | 128 (≈ 477 µM) | 
21 | COc1ccc(OC)c2nc3c(C(=O)O)cccc3nc12 | 64 (≈ 225 µM) | 64 (≈ 225 µM) | 
22 | NC(=O)c1cccc2nc3c(Cl)ccc(Cl)c3nc12 | 128 (≈ 438 µM) | 32 (≈ 110 µM) | 
23 | COC(=O)c1cccc2nc3cc(Br)cc(OC)c3nc12 | 128 (≈ 369 µM) | 128 (≈ 369 µM) | 
24 | COc1ccc(Br)c2nc3c(C(=O)NS(C)(=O)=O)cccc3nc12 | 128 (≈ 312 µM) | 64 (≈ 156 µM) | 
25 | COC(=O)c1cccc2nc3c(Cl)ccc(Cl)c3nc12 | 128 (≈ 417 µM) | 64 (≈ 208 µM) | 
26 | CC(C)(C)[Si](C)(C)ON |  |  | Activity [10]: Active; diameter of the inhibition zone (DIZ) [13]: 11 mm
27 | COc1cc(Br)cc2nc3cccc(C(=O)O)c3nc12 | 128 (≈ 384 µM) | 128 (≈ 384 µM) | 
28 | O=C(Nc1nnn[nH]1)c1cccc2nc3cccc(Cl)c3nc12 | 32 (≈ 98.2 µM) | 128 (≈ 393 µM) | 
29 | COC(=O)c1cccc2nc3cc(OC)ccc3nc12 | 128 (≈ 477 µM) | 64 (≈ 239 µM) | 
30 | COc1ccc(Br)c2nc3c(C(=O)O)cccc3nc12 | 128 (≈ 384 µM) | 64 (≈ 192 µM) | 
